Data on ten molecules can be found in ChEMBL document CHEMBL1157464, “1-[(3-Aryloxy-3-aryl)propyl]-1H-imidazoles, new imidazoles with potent activity against Candida albicans and dermatophytes. Synthesis, structure-activity relationship, and molecular modeling studies” (J Med Chem, 2008).

In assay [1] the test system is Candida albicans. The experiment in a line: Antifungal activity against Candida albicans ATCC 10261 at 35 degC after 48 to 96 hrs by broth microdilution test. The class given is functional. Particulars: for MFC: Candida albicans, ATCC 10261, read-out: MFC. The procedure, abridged:
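Minimal fungicidal concentration for Candida. […] MFC is the lowest concentration allowing fewer than two colonies (99% killing).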
(Broth dilution looks for growth in wells or tubes with falling amounts of substance.)

A further assay relates to Candida parapsilosis. Briefly: Antifungal activity against Candida parapsilosis ATCC 22019 at 35 degC after 48 hrs by broth microdilution test. It is filed as functional. Conditions: Lodderomyces parapsilosis, ATCC 22019, 48 h; for MFC: read-out: MFC; for MIC: read-out: MIC. An outline of the steps: (§1)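 Broth microdilution per NCCLS M27-A2. Stocks in 100% DMSO, diluted in RPMI 1640 with 0.165 M MOPS at pH 7.0; final range 0.25–128 µg/mL. Inoculum 1000–5000 cells/mL from SDA subcultures. […] C. parapsilosis ATCC22019 served as QC strain.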

The test system of assay [2] is Candida albicans. The experiment in a line: Antifungal activity against Candida albicans ATCC 10261 at 35 degC after 48 hrs by broth microdilution test. The class given is functional. Particulars: Candida albicans, ATCC 10261, 48 h; for MIC: read-out: MIC; for MIC50: read-out: MIC50; for MIC90: read-out: MIC90. An outline of the steps: as §1
For assay [3], the system named is Arthrodermataceae. Briefly: Antifungal activity against dermatophytes at 28 degC after 7 days by broth microdilution test. It is filed as functional. Conditions: 168 h. The procedure, abridged:
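Ten clinical isolates (two M. canis, five M. gypseum, three T. mentagrophytes) tested by NCCLS M38-A broth microdilution in MOPS-buffered RPMI 1640, pH 7.0, over 0.25–128 µg/mL. Conidial/hyphal suspension from PDA slants (28 °C, 7 days) adjusted to 65–70% transmittance at OD530, then diluted 1:50.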

Assay [4] has as its system Arthrodermataceae. Briefly: Antifungal activity against dermatophytes at 28 degC after 48 to 96 hrs by broth microdilution test.
Assay [5] concerns Arthrodermataceae. The experiment in a line: Antifungal activity against dermatophytes at 28 degC after 5 days by broth microdilution test. Particulars: for MFC: Arthrodermataceae.

Values after ≈ are worked out from the molar mass of the structure shown. Bounds are passed on as bounds.

In general, MFC refers to the lowest tested concentration that kills the fungus rather than only halting it. One may read the MIC as the smallest concentration in the dilution series that meets the test's criterion for growth inhibition. What is called MIC50 is the lowest concentration that inhibits either 50% of growth or 50% of the strains tested, depending on the study. For orientation: MIC90 means an inhibitory concentration at the 90% level, which refers to growth in some studies and to a panel of isolates in others. Regarding `Cc1ccc(C(CCn2ccnc2)Oc2ccc(C(C)C)cc2)cc1` (stereo not given), in the assay on Candida albicans [1], the MFC50 worked out at 32 µg/mL (≈ 95.7 µM), the MFC90 is 64 µg/mL (≈ 191 µM) and the MFC is 32 µg/mL (≈ 95.7 µM). In the assay on Candida parapsilosis, the MFC was determined as 16 µg/mL (≈ 47.8 µM) and the MIC stood at 2 µg/mL (≈ 5.98 µM). In addition, in the assay on Candida albicans [2], the MIC was 16.6 µg/mL (≈ 49.6 µM), the MIC50 was found to be 16 µg/mL (≈ 47.8 µM) and the MIC90 was 32 µg/mL (≈ 95.7 µM).

For the molecule `Cc1ccc(C(CCn2ccnc2)Oc2ccccc2)cc1` (stereo not given), in the assay on Candida albicans [1], the MFC50 came to 32 µg/mL (≈ 109 µM), the MFC90 worked out at 64 µg/mL (≈ 219 µM) and the MFC was found to be 38.4 µg/mL (≈ 131 µM). Further, in the assay with Candida parapsilosis, the MFC is 32 µg/mL (≈ 109 µM) and the MIC amounted to 4 µg/mL (≈ 13.7 µM). Moreover, in the assay with Candida albicans [2], the MIC was determined as 20.3 µg/mL (≈ 69.4 µM), the MIC50 was 16 µg/mL (≈ 54.7 µM) and the MIC90 worked out at 32 µg/mL (≈ 109 µM).

With `Clc1ccc(C(OCCn2ccnc2)c2ccc(Cl)cc2Cl)c(Cl)c1`, in the assay on Candida albicans [1], the MFC50 was more than 128 µg/mL, the MFC90 was more than 128 µg/mL and the MFC was more than 128 µg/mL. Also, in the assay on Candida parapsilosis, the MFC amounted to 64 µg/mL (≈ 154 µM) and the MIC came to 32 µg/mL (≈ 76.9 µM). In the assay on Candida albicans [2], the minimal inhibitory concentration (MIC) is more than 128 µg/mL, the MIC50 is more than 128 µg/mL and the MIC90 was more than 128 µg/mL.

As for `Cc1ccc(C(CCn2ccnc2)Oc2ccc(C)cc2C)cc1` (stereo not given), in the assay on Candida albicans [1], the MFC50 amounted to 64 µg/mL (≈ 200 µM), the MFC90 was determined as 64 µg/mL (≈ 200 µM) and the MFC is 62 µg/mL (≈ 193 µM). Besides, in the assay with Candida parapsilosis, the MFC worked out at 32 µg/mL (≈ 99.9 µM) and the MIC was found to be 8 µg/mL (≈ 25 µM). Moreover, in the assay on Candida albicans [2], the MIC worked out at 46.5 µg/mL (≈ 145 µM), the MIC50 is 32 µg/mL (≈ 99.9 µM) and the MIC90 was 64 µg/mL (≈ 200 µM).

`Clc1ccc(C(CCn2ccnc2)OCc2ccc(Cl)cc2Cl)cc1` (stereo not given): in the assay on Candida albicans [1], the MFC50 stood at 64 µg/mL (≈ 162 µM), the MFC90 stood at 64 µg/mL (≈ 162 µM) and the MFC was 62 µg/mL (≈ 157 µM). In the assay on Arthrodermataceae [3], this molecule showed an MIC of 7 µg/mL (≈ 17.7 µM), an MIC50 of 8 µg/mL (≈ 20.2 µM) and an MIC90 of 8 µg/mL (≈ 20.2 µM). In the assay on Arthrodermataceae [4], the MFC50 was found to be 16 µg/mL (≈ 40.4 µM). In the assay on Arthrodermataceae [5], this molecule came in with an MFC90 of 16 µg/mL (≈ 40.4 µM) and an MFC of 17.3 µg/mL (≈ 43.7 µM). Moreover, in the assay on Candida parapsilosis, the MFC is 32 µg/mL (≈ 80.9 µM) and the MIC is 4 µg/mL (≈ 10.1 µM). In addition, in the assay with Candida albicans [2], the MIC is 60.2 µg/mL (≈ 152 µM), the MIC50 is 64 µg/mL (≈ 162 µM) and the MIC90 was 64 µg/mL (≈ 162 µM).

In the assay with Arthrodermataceae [3], `CNCCC(Oc1ccc(C(F)(F)F)cc1)c1ccccc1` (stereo not given) [FLUOXETINE] displayed an MIC of 45 µg/mL (≈ 145 µM), an MIC50 of 32 µg/mL (≈ 103 µM) and an MIC90 of 64 µg/mL (≈ 207 µM). This molecule also displayed an MFC50 against Arthrodermataceae [4] of 64 µg/mL (≈ 207 µM). Besides, in the assay on Arthrodermataceae [5], the MFC90 turned out to be 64 µg/mL (≈ 207 µM) and the MFC amounted to 64 µg/mL (≈ 207 µM).

Regarding `O=[N+]([O-])O.c1ccc(C(OCCn2ccnc2)c2ccccc2)cc1`, in the assay on Candida albicans [1], the MFC50 was 128 µg/mL, the MFC90 was more than 256 µg/mL and the MFC is 230 µg/mL. In the assay with Candida parapsilosis, the MFC is 64 µg/mL and the MIC was found to be 32 µg/mL. Moreover, in the assay on Candida albicans [2], the MIC was found to be 78.1 µg/mL, the MIC50 worked out at 64 µg/mL and the MIC90 amounted to 128 µg/mL.

`Cc1ccc(C(CCn2ccnc2)Oc2ccc(C(C)(C)C)cc2)cc1` (stereo not given): in the assay on Candida albicans [1], the MFC50 is 64 µg/mL (≈ 184 µM), the MFC90 worked out at 64 µg/mL (≈ 184 µM) and the minimum fungicidal concentration (MFC) was 58 µg/mL (≈ 166 µM). In addition, in the assay on Arthrodermataceae [3], inhibition of growth (MIC) required 11.2 µg/mL (≈ 32.1 µM), the MIC50 was 8 µg/mL (≈ 23 µM) and the MIC90 was 16 µg/mL (≈ 45.9 µM). Also, the MFC50 with Arthrodermataceae [4] is 16 µg/mL (≈ 45.9 µM). Further, in the assay on Arthrodermataceae [5], the MFC90 was determined as 16 µg/mL (≈ 45.9 µM) and the MFC came to 14.4 µg/mL (≈ 41.3 µM). In the assay with Candida parapsilosis, the MFC stood at 16 µg/mL (≈ 45.9 µM) and the minimum inhibitory concentration (MIC) is 8 µg/mL (≈ 23 µM). Further, in the assay on Candida albicans [2], the MIC is 52.1 µg/mL (≈ 150 µM), the MIC50 is 64 µg/mL (≈ 184 µM) and the MIC90 is 64 µg/mL (≈ 184 µM).

With `Cc1ccc(OC(CCCCn2ccnc2)c2ccc(Cl)cc2)cc1` (stereo not given), in the assay on Candida albicans [1], the MFC50 is 32 µg/mL (≈ 90.2 µM), the MFC90 stood at 32 µg/mL (≈ 90.2 µM) and the minimum fungicidal concentration (MFC) stood at 32 µg/mL (≈ 90.2 µM). Besides, in the assay on Candida parapsilosis, the MFC is 8 µg/mL (≈ 22.5 µM) and the MIC worked out at 8 µg/mL (≈ 22.5 µM). Besides, in the assay on Candida albicans [2], the MIC was determined as 32 µg/mL (≈ 90.2 µM), the MIC50 was 32 µg/mL (≈ 90.2 µM) and the MIC90 came out at 32 µg/mL (≈ 90.2 µM).

Regarding `OC(CCn1ccnc1)(c1ccccc1)c1ccccc1`, in the assay on Candida albicans [1], the MFC50 worked out at 128 µg/mL (≈ 460 µM), the MFC90 worked out at 128 µg/mL (≈ 460 µM) and the MFC is 128 µg/mL (≈ 460 µM). Moreover, in the assay on Candida parapsilosis, the MFC came out at 64 µg/mL (≈ 230 µM) and the MIC was found to be 32 µg/mL (≈ 115 µM). For the same molecule, in the assay on Candida albicans [2], the MIC was found to be 114 µg/mL (≈ 410 µM), the MIC50 was determined as 128 µg/mL (≈ 460 µM) and the MIC90 is 128 µg/mL (≈ 460 µM).
